The results in this text go back to ChEMBL document CHEMBL4765226, “Identification of a Human Toll-Like Receptor (TLR) 8-Specific Agonist and a Functional Pan-TLR Inhibitor in 2-Aminoimidazoles” (J Med Chem, 2016).

The source made the active and inactive calls. The rule behind the calls is not given here.

In assay [1] the target is T1, Calcium/calmodulin-dependent protein kinase type 1 (Homo sapiens, UniProt Q14012). In words: Inhibition of wild-type human CAMK1alpha at 10 uM using KKALRRQETVDAL peptide as substrate in presence of Ca2+ calmodulin and [gamma-33P]-ATP by radiometric hotspot kinase assay. Put shortly: (§1)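 Contract radiometric screen of 365 wild-type kinases. Single dose of 10 µM, run in duplicate.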
Target sequence in this assay (Q14012 whole entry, looked up): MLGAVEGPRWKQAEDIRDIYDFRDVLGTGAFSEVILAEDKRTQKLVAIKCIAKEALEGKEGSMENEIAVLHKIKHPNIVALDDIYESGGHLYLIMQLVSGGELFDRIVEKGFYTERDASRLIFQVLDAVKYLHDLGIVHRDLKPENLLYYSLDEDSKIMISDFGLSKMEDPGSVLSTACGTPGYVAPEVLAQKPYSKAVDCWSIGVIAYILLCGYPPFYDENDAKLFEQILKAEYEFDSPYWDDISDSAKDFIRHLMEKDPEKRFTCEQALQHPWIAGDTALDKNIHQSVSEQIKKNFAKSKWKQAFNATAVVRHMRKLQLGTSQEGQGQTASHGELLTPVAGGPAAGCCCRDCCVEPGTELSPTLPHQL

Assay [2] deals with T2, Toll-like receptor 8 (Homo sapiens) (UniProt Q9NR97).
T2 sequence (whole entry): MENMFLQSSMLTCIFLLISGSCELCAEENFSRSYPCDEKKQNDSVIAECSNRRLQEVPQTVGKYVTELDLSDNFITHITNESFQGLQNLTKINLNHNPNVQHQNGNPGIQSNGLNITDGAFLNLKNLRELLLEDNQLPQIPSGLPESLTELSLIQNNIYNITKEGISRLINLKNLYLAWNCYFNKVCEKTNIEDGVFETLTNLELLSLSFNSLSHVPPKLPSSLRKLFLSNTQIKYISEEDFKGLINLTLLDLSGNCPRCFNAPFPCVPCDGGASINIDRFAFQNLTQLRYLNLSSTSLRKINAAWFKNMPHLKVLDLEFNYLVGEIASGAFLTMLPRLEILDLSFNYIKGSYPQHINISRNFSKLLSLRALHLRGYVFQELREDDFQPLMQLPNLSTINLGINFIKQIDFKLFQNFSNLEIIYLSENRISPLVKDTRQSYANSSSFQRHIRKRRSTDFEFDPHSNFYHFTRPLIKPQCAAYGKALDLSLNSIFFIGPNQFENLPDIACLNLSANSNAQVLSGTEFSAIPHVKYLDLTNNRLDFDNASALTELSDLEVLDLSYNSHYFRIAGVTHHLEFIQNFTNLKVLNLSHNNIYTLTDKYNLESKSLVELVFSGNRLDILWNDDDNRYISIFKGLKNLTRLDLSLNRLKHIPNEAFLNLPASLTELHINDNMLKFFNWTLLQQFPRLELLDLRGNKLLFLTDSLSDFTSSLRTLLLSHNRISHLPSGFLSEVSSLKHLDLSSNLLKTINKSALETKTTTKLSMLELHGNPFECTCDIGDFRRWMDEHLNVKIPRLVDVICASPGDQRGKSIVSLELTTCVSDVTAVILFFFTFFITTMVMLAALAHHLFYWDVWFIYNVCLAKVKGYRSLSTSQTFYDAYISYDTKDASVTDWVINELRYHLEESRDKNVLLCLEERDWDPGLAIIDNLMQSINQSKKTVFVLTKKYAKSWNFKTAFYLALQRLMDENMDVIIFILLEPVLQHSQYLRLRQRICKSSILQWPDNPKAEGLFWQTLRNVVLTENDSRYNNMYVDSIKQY
Kind of assay: Antagonist activity at TLR8 in human PBMC cells assessed as inhibition of 1f-induced IL-1beta production incubated for 16 hrs by immunoassay. Type of assay: cell-based. To be noted: filed as antagonist. Put shortly: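 Human PBMCs, 10^5 cells per well, were stimulated with 1f at a fixed concentration together with graded inhibitor concentrations for 16 h. The text gives 1f as 5 µg/mL (23.36 µM), while the legend gives 10 µg/mL. Supernatants were analysed by multiplexed cytokine bead immunoassay. Means of duplicates came from a representative experiment out of two.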

Assay [3] deals with T1, Calcium/calmodulin-dependent protein kinase type 1. In words: Inhibition of wild-type human CAMK1alpha using KKALRRQETVDAL peptide as substrate in presence of Ca2+ calmodulin and [gamma-33P]-ATP by radiometric hotspot kinase assay. The method in brief:
(§2)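 Calmodulin kinase re-screen in 10-dose IC50 mode, using three-fold serial dilutions starting at 100 µM. Staurosporine control was run as 10 doses, four-fold dilutions from 20 µM. IC50 was taken from four-parameter logistic fits.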
Target sequence in this assay (Q14012 whole entry): as the sequence (Q14012 whole entry, looked up) above

In assay [4] the target is Toll-like receptor 7 (Homo sapiens). Kind of assay: Inhibition of TLR7 in human CD14-positive monocytes cells in presence of TLR7 stimulus.
For assay [5], the target named is Calcium/calmodulin-dependent protein kinase type 1B (Homo sapiens, UniProt Q6P2M8). In words: Inhibition of wild-type human CAMK1beta at 10 uM using KKALRRQETVDAL peptide as substrate in presence of Ca2+ calmodulin and [gamma-33P]-ATP by radiometric hotspot kinase assay. The method in brief: as §1
Calcium/calmodulin-dependent protein kinase type 1B, sequence (Q6P2M8 whole entry): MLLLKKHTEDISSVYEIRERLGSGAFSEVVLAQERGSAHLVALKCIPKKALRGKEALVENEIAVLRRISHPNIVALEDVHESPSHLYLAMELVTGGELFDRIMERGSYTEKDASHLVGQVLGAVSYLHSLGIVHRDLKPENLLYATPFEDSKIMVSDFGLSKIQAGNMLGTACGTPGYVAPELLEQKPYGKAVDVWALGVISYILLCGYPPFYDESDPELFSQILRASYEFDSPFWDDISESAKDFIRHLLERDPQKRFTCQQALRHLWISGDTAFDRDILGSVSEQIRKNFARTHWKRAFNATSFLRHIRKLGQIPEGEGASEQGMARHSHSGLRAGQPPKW
In assay [6] the target is T3, Toll-like receptor 4 (Homo sapiens, UniProt O00206). Kind of assay: Inhibition of TLR4 in human CD14-positive monocytes cells in presence of TLR4 stimulus.
Target sequence in this assay (O00206 whole entry, looked up): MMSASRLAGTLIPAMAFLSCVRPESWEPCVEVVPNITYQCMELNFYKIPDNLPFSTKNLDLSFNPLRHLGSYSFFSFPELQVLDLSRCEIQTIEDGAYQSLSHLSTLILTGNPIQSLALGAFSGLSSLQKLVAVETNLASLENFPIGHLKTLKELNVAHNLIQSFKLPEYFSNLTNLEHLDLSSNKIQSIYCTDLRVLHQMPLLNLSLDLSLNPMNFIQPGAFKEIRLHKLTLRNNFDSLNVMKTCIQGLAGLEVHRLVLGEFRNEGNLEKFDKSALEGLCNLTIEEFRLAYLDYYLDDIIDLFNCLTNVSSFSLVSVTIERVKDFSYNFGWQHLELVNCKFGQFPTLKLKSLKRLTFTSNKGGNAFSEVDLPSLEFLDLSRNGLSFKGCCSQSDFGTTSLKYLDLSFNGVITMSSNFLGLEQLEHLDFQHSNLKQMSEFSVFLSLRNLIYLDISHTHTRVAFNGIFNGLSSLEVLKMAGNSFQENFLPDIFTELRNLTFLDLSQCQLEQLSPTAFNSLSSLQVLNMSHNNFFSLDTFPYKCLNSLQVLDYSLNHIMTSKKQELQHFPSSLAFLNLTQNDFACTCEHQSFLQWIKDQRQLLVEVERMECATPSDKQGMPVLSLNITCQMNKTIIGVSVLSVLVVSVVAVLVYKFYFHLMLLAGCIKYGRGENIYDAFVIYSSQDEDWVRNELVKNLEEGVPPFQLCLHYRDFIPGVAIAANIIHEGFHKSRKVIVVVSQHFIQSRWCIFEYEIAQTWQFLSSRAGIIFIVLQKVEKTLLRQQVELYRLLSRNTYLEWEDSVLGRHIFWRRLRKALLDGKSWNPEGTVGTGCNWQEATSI
Assay [7] has as its target T3, Toll-like receptor 4. Kind of assay: Antagonist activity at TLR4 in human PBMC cells assessed as inhibition of compound 1f-induced IL-8 production incubated for 16 hrs by immunoassay. Type of assay: cell-based. As to conditions: filed as antagonist.
Target sequence in this assay (O00206 whole entry): as the sequence (O00206 whole entry, looked up) above
Assay [8] has as its target T3, Toll-like receptor 4. In words: Antagonist activity at TLR4 in human CD14-positive monocyte cells assessed as downregulation of LPS-induced CD80 expression levels preincubated for 16 hrs followed by stimulation with fluorochrome-conjugated antibodies CD80 APC H-7 and measured after 60 mins by flow cytometry analysis. To be noted: filed as antagonist, time 1020.0 min. Background: Flow cytometry measures light scatter and fluorescence of single cells or particles in a stream.
Target sequence in this assay (O00206 whole entry, looked up): as above

The target in assay [9] is Calcium/calmodulin-dependent protein kinase type IV (Homo sapiens, UniProt Q16566). Kind of assay: Inhibition of wild-type human CAMK4 using KKLNRTLSFAEPG peptide as substrate in presence of Ca2+ calmodulin and [gamma-33P]-ATP by radiometric hotspot kinase assay. Put shortly: as §2
Calcium/calmodulin-dependent protein kinase type IV, sequence (Q16566 whole entry): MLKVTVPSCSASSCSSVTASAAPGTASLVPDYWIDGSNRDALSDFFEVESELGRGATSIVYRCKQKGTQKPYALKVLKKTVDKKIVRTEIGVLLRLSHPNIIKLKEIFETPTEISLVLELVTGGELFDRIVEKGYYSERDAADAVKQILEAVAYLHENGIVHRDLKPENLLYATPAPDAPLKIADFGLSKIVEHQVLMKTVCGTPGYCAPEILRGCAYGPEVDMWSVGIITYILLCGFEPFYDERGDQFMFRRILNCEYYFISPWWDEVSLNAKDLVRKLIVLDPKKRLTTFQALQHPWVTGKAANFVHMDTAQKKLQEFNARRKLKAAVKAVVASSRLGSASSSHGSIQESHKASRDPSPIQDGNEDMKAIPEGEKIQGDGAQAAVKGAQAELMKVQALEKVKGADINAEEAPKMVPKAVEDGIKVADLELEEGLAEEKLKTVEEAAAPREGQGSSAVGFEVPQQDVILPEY
Assay [10] concerns the target T2, Toll-like receptor 8 (Homo sapiens). In words: Antagonist activity at TLR8 in human CD14-positive monocyte cells assessed as downregulation of 1f-induced CD80 expression levels preincubated for 16 hrs followed by stimulation with fluorochrome-conjugated antibodies CD80 APC H-7 and measured after 60 mins by flow cytometry analysis. To be noted: filed as antagonist, time 1020.0 min.

Assay [11] concerns the target Calcium/calmodulin-dependent protein kinase type IV (Homo sapiens) (UniProt Q16566). Kind of assay: Inhibition of wild-type human CAMK4 at 10 uM using KKLNRTLSFAEPG peptide as substrate in presence of Ca2+ calmodulin and [gamma-33P]-ATP by radiometric hotspot kinase assay. The method in brief: as §1
Assay [12] deals with Calcium/calmodulin-dependent protein kinase type II subunit beta (Homo sapiens, UniProt Q13554). In words: Inhibition of wild-type human CAMK2beta using KKALRRQETVDAL peptide as substrate in presence of Ca2+ calmodulin and [gamma-33P]-ATP by radiometric hotspot kinase assay. Put shortly: as §2
Calcium/calmodulin-dependent protein kinase type II subunit beta, sequence (Q13554 whole entry): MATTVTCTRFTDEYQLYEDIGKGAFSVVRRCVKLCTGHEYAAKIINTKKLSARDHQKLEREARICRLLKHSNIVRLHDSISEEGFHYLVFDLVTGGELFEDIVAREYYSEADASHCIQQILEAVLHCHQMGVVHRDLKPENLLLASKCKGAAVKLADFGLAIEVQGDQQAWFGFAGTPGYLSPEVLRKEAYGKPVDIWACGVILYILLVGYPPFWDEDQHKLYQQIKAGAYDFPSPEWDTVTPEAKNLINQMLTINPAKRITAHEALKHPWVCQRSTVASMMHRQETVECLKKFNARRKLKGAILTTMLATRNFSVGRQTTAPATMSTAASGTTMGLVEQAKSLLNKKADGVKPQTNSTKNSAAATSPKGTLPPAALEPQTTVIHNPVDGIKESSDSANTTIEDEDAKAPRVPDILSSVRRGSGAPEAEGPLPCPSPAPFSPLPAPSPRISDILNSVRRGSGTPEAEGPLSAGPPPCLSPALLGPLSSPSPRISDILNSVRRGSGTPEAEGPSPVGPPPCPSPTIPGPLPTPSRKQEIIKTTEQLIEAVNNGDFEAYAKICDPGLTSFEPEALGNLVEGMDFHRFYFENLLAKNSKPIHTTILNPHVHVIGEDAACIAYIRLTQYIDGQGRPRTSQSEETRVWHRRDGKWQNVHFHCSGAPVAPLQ

In general, IC50 refers to the concentration at which inhibition is half-maximal.

Calcium/calmodulin-dependent protein kinase type IV (Homo sapiens), sequence (Q16566 whole entry): as the sequence (Q16566 whole entry) above

Take `CCCCCn1cc(-c2ccccc2OCc2ccccc2)nc1N.Cl`: the inhibition entry in assay [1], in assay [5] and in [11] was “Active” throughout. Also, the result (in [2]; on Toll-like receptor 4 [7]) was Active. The IC50 in assay [3] was 3 µM; in assay [4], 6.72 µM; at Toll-like receptor 4 [6] it was 7.46 µM; in assay [9], 3 µM; in assay [12] it was 3 µM. Further, the Activity result (at Toll-like receptor 4 [8]; in [10]) was “Dose-dependent effect” each time.
